Source: ChEMBL document CHEMBL4689842, “EUbOPEN Chemogenomics Library wave 1” (2021)
Values joined by “and” are separate entries in the source; they are usually repeats but may differ in a detail not shown here. Equal entries are not always repeated.

Test system: HEK-293T
Experiment: Multiplex assay against HEK293T;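 on Population Tubulin-Different-Phenotype (%): share of the cells with healthy nuclei that show this phenotype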
Assay type: toxicity, cell-based
Conditions: human
Procedure, shortened: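 At seeding, live cells were stained with Hoechst33342, BioTracker Green Microtubule Cytoskeleton Dye, MitoTracker Red and Annexin V Alexa Fluor 680. After compound addition they were imaged on a CQ1 microscope at 37°C and 5% CO2, and CellPathfinder machine-learning gating sorted them into Hoechst high-intensity objects or normal cells, with normal cells further split into healthy, pyknosed or fragmented nuclei and pyknosed cells into mitotic or apoptotic. Tubulin, mitochondrial-mass and membrane-permeability phenotypes are given as per cents of cells with healthy nuclei.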

[1] = 12 h, 10 µM, compound concentration 10 uM, replicate 1
[2] = 12 h, 10 µM, compound concentration 10 uM, replicate 2
[3] = 24 h, 10 µM, compound concentration 10 uM, replicate 1
[4] = 24 h, 10 µM, compound concentration 10 uM, replicate 2
[5] = 12 h, 1 µM, compound concentration 1 uM, replicate 1
[6] = 12 h, 1 µM, compound concentration 1 uM, replicate 2
[7] = 24 h, 1 µM, compound concentration 1 uM, replicate 1
[8] = 24 h, 1 µM, compound concentration 1 uM, replicate 2
[9] = 48 h, 1 µM, compound concentration 1 uM, replicate 1
[10] = 48 h, 1 µM, compound concentration 1 uM, replicate 2
[11] = 48 h, 10 µM, compound concentration 10 uM, replicate 1
[12] = 48 h, 10 µM, compound concentration 10 uM, replicate 2

Cc1sc2c(c1C)C(c1ccc(Cl)cc1)=N[C@@H](CC(=O)OC(C)(C)C)c1nnc(C)n1-2
Population Apoptotic (%) [1]: 16% and 17%
Population Fragmented Nuclei (%) [1]: 19% and 13%
Population Healthy Nuclei (%) [1]: 65% and 71%
Population Hoechst High Intensity Objects (%) [1]: 14% and 8%
Population Membrane Permeable-Phenotype (%) [1]: 3%
Population Mitochondria Different-Phenotype (%) [1]: 6% and 5%
Population Mitotic Cells (%) [1]: 83% and 82%
Population Normal (%) [1]: 85% and 91%
Population Pyknosed Nuclei (%) [1]: 15%
Population Tubulin-Different-Phenotype (%) [1]: 2%
Total Cell Count [1]: 561 and 772
Population Apoptotic (%) [2]: 6% and 3%
Population Fragmented Nuclei (%) [2]: 14% and 12%
Population Healthy Nuclei (%) [2]: 79%
Population Hoechst High Intensity Objects (%) [2]: 3% and 4%
Population Membrane Permeable-Phenotype (%) [2]: 0%
Population Mitochondria Different-Phenotype (%) [2]: 10% and 11%
Population Mitotic Cells (%) [2]: 93% and 96%
Population Normal (%) [2]: 96% and 95%
Population Pyknosed Nuclei (%) [2]: 5% and 7%
Population Tubulin-Different-Phenotype (%) [2]: 0%
Total Cell Count [2]: 1959 and 1675
Population Apoptotic (%) [3]: 16% and 12%
Population Fragmented Nuclei (%) [3]: 17% and 9%
Population Healthy Nuclei (%) [3]: 70% and 80%
Population Hoechst High Intensity Objects (%) [3]: 11% and 10%
Population Membrane Permeable-Phenotype (%) [3]: 1%
Population Mitochondria Different-Phenotype (%) [3]: 7% and 3%
Population Mitotic Cells (%) [3]: 84% and 87%
Population Normal (%) [3]: 88% and 89%
Population Pyknosed Nuclei (%) [3]: 11% and 10%
Population Tubulin-Different-Phenotype (%) [3]: 2% and 1%
Total Cell Count [3]: 472 and 770
Population Apoptotic (%) [4]: 5%
Population Fragmented Nuclei (%) [4]: 19% and 20%
Population Healthy Nuclei (%) [4]: 76% and 75%
Population Hoechst High Intensity Objects (%) [4]: 5%
Population Membrane Permeable-Phenotype (%) [4]: 0%
Population Mitochondria Different-Phenotype (%) [4]: 5%
Population Mitotic Cells (%) [4]: 94%
Population Normal (%) [4]: 94%
Population Pyknosed Nuclei (%) [4]: 4% and 3%
Population Tubulin-Different-Phenotype (%) [4]: 0%
Total Cell Count [4]: 1813 and 2044

CN1CCC[C@@H]1CCO[C@](C)(c1ccccc1)c1ccc(Cl)cc1.O=C(O)/C=C/C(=O)O [CLEMASTINE FUMARATE]
Population Apoptotic (%) [5]: 56%
Population Fragmented Nuclei (%) [5]: 10%
Population Healthy Nuclei (%) [5]: 23%
Population Hoechst High Intensity Objects (%) [5]: 9%
Population Membrane Permeable-Phenotype (%) [5]: 5%
Population Mitochondria Different-Phenotype (%) [5]: 96%
Population Mitotic Cells (%) [5]: 43%
Population Normal (%) [5]: 90%
Population Pyknosed Nuclei (%) [5]: 65%
Population Tubulin-Different-Phenotype (%) [5]: 78%
Total Cell Count [5]: 278
Population Apoptotic (%) [6]: 25%
Population Fragmented Nuclei (%) [6]: 4%
Population Healthy Nuclei (%) [6]: 32%
Population Hoechst High Intensity Objects (%) [6]: 3%
Population Membrane Permeable-Phenotype (%) [6]: 13%
Population Mitochondria Different-Phenotype (%) [6]: 48%
Population Mitotic Cells (%) [6]: 75%
Population Normal (%) [6]: 96%
Population Pyknosed Nuclei (%) [6]: 62%
Population Tubulin-Different-Phenotype (%) [6]: 52%
Total Cell Count [6]: 217
Population Apoptotic (%) [1]: 92%
Population Fragmented Nuclei (%) [1]: 14%
Population Healthy Nuclei (%) [1]: 17%
Population Hoechst High Intensity Objects (%) [1]: 18%
Population Membrane Permeable-Phenotype (%) [1]: 6%
Population Mitochondria Different-Phenotype (%) [1]: 100%
Population Mitotic Cells (%) [1]: 7%
Population Normal (%) [1]: 81%
Population Pyknosed Nuclei (%) [1]: 67%
Population Tubulin-Different-Phenotype (%) [1]: 93%
Total Cell Count [1]: 209
Population Apoptotic (%) [2]: 85%
Population Fragmented Nuclei (%) [2]: 6%
Population Healthy Nuclei (%) [2]: 15%
Population Hoechst High Intensity Objects (%) [2]: 6%
Population Membrane Permeable-Phenotype (%) [2]: 4%
Population Mitochondria Different-Phenotype (%) [2]: 96%
Population Mitotic Cells (%) [2]: 14%
Population Normal (%) [2]: 93%
Population Pyknosed Nuclei (%) [2]: 78%
Population Tubulin-Different-Phenotype (%) [2]: 92%
Total Cell Count [2]: 172
Population Apoptotic (%) [7]: 59%
Population Fragmented Nuclei (%) [7]: 12%
Population Healthy Nuclei (%) [7]: 18%
Population Hoechst High Intensity Objects (%) [7]: 21%
Population Membrane Permeable-Phenotype (%) [7]: 0%
Population Mitochondria Different-Phenotype (%) [7]: 95%
Population Mitotic Cells (%) [7]: 40%
Population Normal (%) [7]: 78%
Population Pyknosed Nuclei (%) [7]: 68%
Population Tubulin-Different-Phenotype (%) [7]: 63%
Total Cell Count [7]: 274
Population Apoptotic (%) [8]: 42%
Population Fragmented Nuclei (%) [8]: 7%
Population Healthy Nuclei (%) [8]: 60%
Population Hoechst High Intensity Objects (%) [8]: 1%
Population Membrane Permeable-Phenotype (%) [8]: 4%
Population Mitochondria Different-Phenotype (%) [8]: 56%
Population Mitotic Cells (%) [8]: 57%
Population Normal (%) [8]: 98%
Population Pyknosed Nuclei (%) [8]: 32%
Population Tubulin-Different-Phenotype (%) [8]: 60%
Total Cell Count [8]: 273
Population Fragmented Nuclei (%) [3]: 15%
Population Healthy Nuclei (%) [3]: 11%
Population Hoechst High Intensity Objects (%) [3]: 23%
Population Membrane Permeable-Phenotype (%) [3]: 0%
Population Mitochondria Different-Phenotype (%) [3]: 100%
Population Normal (%) [3]: 76%
Population Pyknosed Nuclei (%) [3]: 72%
Population Tubulin-Different-Phenotype (%) [3]: 94%
Total Cell Count [3]: 211
Population Apoptotic (%) [4]: 92%
Population Fragmented Nuclei (%) [4]: 4%
Population Healthy Nuclei (%) [4]: 20%
Population Hoechst High Intensity Objects (%) [4]: 6%
Population Membrane Permeable-Phenotype (%) [4]: 6%
Population Mitochondria Different-Phenotype (%) [4]: 93%
Population Mitotic Cells (%) [4]: 7%
Population Normal (%) [4]: 93%
Population Pyknosed Nuclei (%) [4]: 74%
Population Tubulin-Different-Phenotype (%) [4]: 93%
Total Cell Count [4]: 159
Population Apoptotic (%) [9]: 66%
Population Fragmented Nuclei (%) [9]: 21%
Population Healthy Nuclei (%) [9]: 11%
Population Hoechst High Intensity Objects (%) [9]: 23%
Population Membrane Permeable-Phenotype (%) [9]: 4%
Population Mitochondria Different-Phenotype (%) [9]: 88%
Population Mitotic Cells (%) [9]: 33%
Population Normal (%) [9]: 76%
Population Pyknosed Nuclei (%) [9]: 66%
Population Tubulin-Different-Phenotype (%) [9]: 72%
Total Cell Count [9]: 276
Population Apoptotic (%) [10]: 21%
Population Fragmented Nuclei (%) [10]: 4%
Population Healthy Nuclei (%) [10]: 81%
Population Hoechst High Intensity Objects (%) [10]: 1%
Population Membrane Permeable-Phenotype (%) [10]: 5%
Population Mitochondria Different-Phenotype (%) [10]: 29%
Population Mitotic Cells (%) [10]: 78%
Population Normal (%) [10]: 98%
Population Pyknosed Nuclei (%) [10]: 13%
Population Tubulin-Different-Phenotype (%) [10]: 60%
Total Cell Count [10]: 406
Population Apoptotic (%) [11]: 86%
Population Fragmented Nuclei (%) [11]: 24%
Population Healthy Nuclei (%) [11]: 1%
Population Hoechst High Intensity Objects (%) [11]: 23%
Population Membrane Permeable-Phenotype (%) [11]: 0%
Population Mitochondria Different-Phenotype (%) [11]: 100%
Population Mitotic Cells (%) [11]: 13%
Population Normal (%) [11]: 76%
Population Pyknosed Nuclei (%) [11]: 73%
Population Tubulin-Different-Phenotype (%) [11]: 66%
Total Cell Count [11]: 230
Population Apoptotic (%) [12]: 97%
Population Fragmented Nuclei (%) [12]: 14%
Population Healthy Nuclei (%) [12]: 15%
Population Hoechst High Intensity Objects (%) [12]: 8%
Population Membrane Permeable-Phenotype (%) [12]: 8%
Population Mitochondria Different-Phenotype (%) [12]: 83%
Population Mitotic Cells (%) [12]: 2%
Population Normal (%) [12]: 91%
Population Pyknosed Nuclei (%) [12]: 69%
Population Tubulin-Different-Phenotype (%) [12]: 75%
Total Cell Count [12]: 168
